Hits are enriched below; roughly 2.6% of the tested compounds scored in any of these assays.
VLA-4 inh: inhibition in a human VLA-4 binding assay; P13612; VLA-4 expressing cells, ligand binding flow cytometry; inhibition, % (about 7 µM as worked out from the volumes in the protocol); 0.2% of 330,000 active; in the data active = inhibition above about 50%
Target sequence (P13612 whole entry, looked up): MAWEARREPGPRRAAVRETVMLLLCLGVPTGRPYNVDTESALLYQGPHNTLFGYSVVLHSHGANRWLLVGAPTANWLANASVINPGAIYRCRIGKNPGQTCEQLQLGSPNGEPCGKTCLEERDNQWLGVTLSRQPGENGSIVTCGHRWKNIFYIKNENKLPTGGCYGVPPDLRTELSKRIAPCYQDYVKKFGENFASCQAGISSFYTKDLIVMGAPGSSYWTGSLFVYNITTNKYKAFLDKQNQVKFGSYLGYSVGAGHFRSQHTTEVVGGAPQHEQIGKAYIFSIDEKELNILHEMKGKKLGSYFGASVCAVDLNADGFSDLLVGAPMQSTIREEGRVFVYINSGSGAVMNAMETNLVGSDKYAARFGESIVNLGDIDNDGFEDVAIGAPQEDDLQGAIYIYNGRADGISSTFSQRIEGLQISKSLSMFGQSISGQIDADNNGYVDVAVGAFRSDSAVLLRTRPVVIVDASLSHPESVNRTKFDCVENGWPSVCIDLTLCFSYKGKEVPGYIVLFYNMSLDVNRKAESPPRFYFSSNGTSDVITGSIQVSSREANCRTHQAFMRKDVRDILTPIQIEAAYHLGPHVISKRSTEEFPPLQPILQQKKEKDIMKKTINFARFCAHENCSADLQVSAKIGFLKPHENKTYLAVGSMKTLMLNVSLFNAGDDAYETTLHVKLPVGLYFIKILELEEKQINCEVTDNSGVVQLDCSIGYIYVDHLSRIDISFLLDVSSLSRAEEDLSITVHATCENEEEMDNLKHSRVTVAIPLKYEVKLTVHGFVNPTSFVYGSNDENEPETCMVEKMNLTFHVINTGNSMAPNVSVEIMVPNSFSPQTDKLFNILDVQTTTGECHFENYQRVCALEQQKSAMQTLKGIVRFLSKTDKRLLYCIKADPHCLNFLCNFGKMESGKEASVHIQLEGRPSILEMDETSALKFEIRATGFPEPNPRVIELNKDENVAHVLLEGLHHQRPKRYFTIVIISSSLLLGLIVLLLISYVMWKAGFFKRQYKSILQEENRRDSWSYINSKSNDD
Platelet DG rel: modulates dense granule release in human platelets. human platelet-rich plasma, SFLLRN dense granule ATP release, luminescence. inhibition, %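 (compounds screened at 7.5 µM in platelet-rich plasma)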. 0.22% of 300,000 active. AID 1663;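 active = mean replicate score, as percent of positive control, at or above 50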
TAAR1 antag: antagonists of human TAAR1. inhibition, % at 3 µM. Q96RJ0. CHO RD-HGA16 TAAR1, Fluo-8 calcium fluorescence, antagonist. 1.5% of 360,000 active;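 active = inhibition above a per-plate cutoff, the mean inhibition of test compounds on that plate plus 3 SD, cut at about 49% in these data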;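 also: 0% = DMSO plus EC80 beta-PEA response and 100% = DMSO alone without agonist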
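Assay system: RD-HGA16 CHO cells with stable hTAAR1 and Gα16 / Reagent: EC80 β-phenethylamine stimulus / Doses: 3 µM, single point / Timing: dye loading 75 min at 37 °C, then 30 min room temperature / Measured by: Fluo-8 intracellular calcium dye fluorescence, real-time kinetic reads / Controls: vehicle wells and EC80 agonist wells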
Rce1 inhib: yeast Ras-converting enzyme inhibition; Q03530; calls only; yeast membranes, quenched prenylated peptide cleavage fluorescence; 0.27% of 290,000 active;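 active = fall in fluorescence gain of 50% or more versus controls, with final raw signal at or below 3038400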;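 also: plate controls were neutral control wells for no effect and wells lacking membranes for full effect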
TAAR1 ag: human TAAR1 agonism. Q96RJ0. CHO RD-HGA16 TAAR1, Fluo-8 calcium fluorescence; vehicle wells 0%, saturating PEA agonist 100%. activation, % at 3 µM. 0.99% of 360,000 active. AID 624467;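 active = activation above the mean activation of all test compounds in the run plus 3 SD, cut at about 38% in these data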
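Test system: RD-HGA16 (CHO) cells co-expressing Gα16 and hTAAR1; dosing: one-point dosing at 3 µM (nominal); timing: 17-24 h seeding, 75 min 37 °C dye, 30 min RT; signal: kinetic Fluo-8 calcium fluorescence; read-out basis: % activation relative to PEA EC100 response; controls: DMSO and PEA EC100; replicates: n 1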
nonsel antag count: counter-screen for TAAR1 antagonists: nonselective antagonists; shares compounds with TAAR1 antag; counterscreen cell line, calcium fluorescence, antagonist mode; inhibition, % at 3 µM; 77% of 2,400 active; AID 651780; in the data active = inhibition above about 22%;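 also: CHO-Ga16 host cells stimulated with ATP at an EC80 level; 0% = agonist EC80 plus vehicle and 100% = vehicle without agonist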
TAAR1 antag conf: confirmation of human TAAR1 antagonists; shares compounds with TAAR1 antag; TAAR1-expressing cells, fluorescence antagonist read-out; inhibition, % at 3 µM; 40% of 2,400 active; in the data active = inhibition above about 49%;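 also: CHO-Ga16 host cells challenged with agonist PEA near its EC80; 0% = agonist at EC80 plus vehicle and 100% = vehicle with no agonist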
Ga16 ag counter: nonselective Ga16 agonism, counter-screen | shares compounds with TAAR1 antag | Ga16-expressing cells, calcium fluorescence, agonist counterscreen | activation, % at 3 µM | 18% of 2,400 active | AID 651953; in the data active = activation above about 12%;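 also: 0% = vehicle wells and 100% = saturating stimulus response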
TAAR1 ag count: counter-screen for human TAAR1 antagonists: TAAR1 agonists. shares compounds with TAAR1 antag. hTAAR1 cell line, fluorescence activation, agonist mode. activation, % at 3 µM. 2% of 2,400 active; in the data active = activation above about 37%;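 also: CHO cells stably expressing TAAR1 with calcium dye readout; 0% = DMSO vehicle and 100% = full agonist response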
The depositor's hits bear a star; i = inactive; ? = inconclusive; · = no result shown.

SMILES | VLA-4 inh | Platelet DG rel | TAAR1 antag | Rce1 inhib | TAAR1 ag | nonsel antag count | TAAR1 antag conf | Ga16 ag counter | TAAR1 ag count
COc1ccc(CCN(C(=O)c2snc(C(N)=O)c2N)C(C(=O)NCC2CCCO2)c2ccc(F)cc2)cc1OC (stereo not drawn) | · | 4 | 58* | i | 23 | 31* | 44 | 9 | 10
COc1ccc(CCNC(=O)CN(c2cc(OC)ccc2OC)S(=O)(=O)c2ccccc2)cc1 | -16 | · | 50* | i | 9 | 30* | 35 | 5 | 4
COc1cccc(N2CCN(CC(=O)Nc3ccccc3C(=O)NCc3ccccc3)CC2)c1 | -14 | · | 66* | · | 29 | 24* | 56* | 8 | 15
CC(C)[C@H](NC(=O)c1ccccc1)C(=O)OCC(=O)Nc1ccc2c(c1)OCCO2 | 3 | -2 | 3 | i | 4 | · | · | · | ·
COc1ccc(N(CC(=O)NCCSc2ccccc2)S(=O)(=O)c2ccccc2)c(OC)c1 | -3 | · | 59* | · | 13 | 33* | 55* | 7 | 8
CCC1CN(C(=O)N2CCC(C(=O)NCCc3ccccc3OC)CC2)c2ccccc2O1 (stereo not drawn) | 8 | 12 | 75* | i | 13 | 29* | 54* | 11 | 15
CCN(CC(=O)Nc1ccc(NC(C)=O)cc1)C(=O)c1ccccc1Sc1ccccc1C#N | 0 | · | 51* | · | 11 | 27* | 37 | 5 | 2
O=C(c1ccc(CS(=O)Cc2ccccc2Cl)o1)N1CCN(c2ccccn2)CC1 (stereo not drawn) | -5 | 35 | 49* | i | 17 | 15 | 32 | 8 | 6
C=CCN1C(=O)CSc2ccc(C(=O)NCCC3=CCCCC3)cc21 | 6 | 1 | 55* | i | 20 | 38* | 50* | 14* | 11
C=C(C)COc1ccc(-c2[nH]ncc2-c2ccccc2)c(O)c1 | 7 | -16 | 60* | i | 20 | -1 | 9 | 1 | 12
Cc1cc(C)c2c(N)c(C(=O)N3CCc4ccccc4C3)sc2n1 | 4 | -3 | -17 | i | 12 | · | · | · | ·
COc1ccccc1N(Cc1ccccc1)S(=O)(=O)c1cccc(C(=O)Nc2ccccn2)c1 | 12 | -6 | 75* | i | 0 | 17 | 39 | 5 | 9
CC(C)c1ccc(NC2CCCN(C(=O)c3n[nH]c4c3CCC4)C2)cc1 (stereo not drawn) | 10 | -8 | -19 | i | 5 | · | · | · | ·
COc1ccc(-n2nnnc2CNC(=O)c2c(-c3ccccc3Cl)noc2C)cc1 | · | · | 3 | · | 1 | · | · | · | ·
O=C(c1cc(-c2ccncc2)nc2ccccc12)N1CCN(c2ccccc2O)CC1 | 0 | -2 | 60* | i | 16 | 29* | 46 | 8 | 10
CCCCc1c(-c2ccccc2OC)ncn1Cc1ccc(-c2ccccc2)cc1 | · | · | 18 | · | 8 | · | · | · | ·
COc1ccc(N(C)S(=O)(=O)c2cccc(C(=O)Nc3nc(C)c(C(C)=O)s3)c2)cc1 | 5 | · | 62* | · | 27 | 38* | 57* | 15* | 13
Cc1sc2ncnc(N3CCC(C(=O)NNC(=O)COc4ccccc4F)CC3)c2c1C | 11 | -3 | 65* | · | 17 | 31* | 47 | 10 | 27
COC(=O)[C@@]12C[C@@H](CC(=O)NCCc3ccccc3OC)C(=O)N(Cc3cccc4ccccc34)C1=CCC(C)(C)C2 | · | · | -19 | · | 23 | · | · | · | ·
Cc1ccccc1NC(=O)CC1S/C(=N/c2nccs2)N(C)C1=O (stereo not drawn) | 4 | -12 | 3 | i | 5 | · | · | · | ·
CCC1CN(C(=O)N2CCC(C(=O)NCc3ccccc3C)CC2)c2ccccc2O1 (stereo not drawn) | 2 | -1 | 16 | i | 5 | · | · | · | ·
CCN(CC(=O)Nc1c(C(=O)OC)[nH]c2ccc(Cl)cc12)c1ccc2c(c1)OCO2 | -25 | 1 | 60* | i | 6 | 27* | 37 | 5 | 3
CC(=O)c1ccc(N2CCN(C(=O)c3cc(-c4cccnc4)nc4ccc(Br)cc34)CC2)cc1 | 0 | 8 | 76* | i | 25 | 27* | 49* | 13* | 21
CCN1C=C(Cc2cccs2)C2=C(C1)C(c1cccs1)C(C#N)=C(N)O2 (stereo not drawn) | -2 | -3 | 53* | i | 26 | 20 | 38 | 6 | 9
COc1ccc(C(=O)c2sc(Nc3ccccc3)nc2N)cc1 | -6 | 5 | -3 | i | 16 | · | · | · | ·
SMILES | VLA-4 inh | Platelet DG rel | TAAR1 antag | Rce1 inhib | TAAR1 ag | nonsel antag count | TAAR1 antag conf | Ga16 ag counter | TAAR1 ag count
COc1cc(-c2cc(C(=O)Nc3ccc(S(=O)(=O)Nc4ncccn4)cc3)c3ccccc3n2)cc(OC)c1OC | -4 | 10 | -33 | i | 0 | · | · | · | ·
COc1ccc(N(CC(=O)NCCSc2ccccn2)S(=O)(=O)c2ccccc2)c(OC)c1 | -14 | -21 | 50* | i | 18 | 27* | 44 | 8 | 7
Cc1sc2ncnc(N3CCC(C(=O)NNC(=O)COc4ccc(Cl)cc4)CC3)c2c1C | · | · | 70* | · | 23 | 38* | 42 | 12* | 27
COCCN(CC(=O)Nc1cccc(C)c1C)C(=O)c1cc(-c2ccncc2)nc2ccccc12 | -5 | · | 74* | · | 18 | 31* | 56* | 7 | 6
O=C(O)c1ccc(COc2ccccc2C=C2C(=O)c3ccccc3C2=O)cc1 | -4 | -2 | 75* | i | 30 | 37* | 54* | 11 | 23
CC1(c2ccccc2)NC(=O)N(NC(=O)COC(=O)c2cc(Br)ccc2O)C1=O (stereo not drawn) | -2 | 1 | 2 | i | 1 | · | · | · | ·
COc1ccc(C(C(=O)NCC2CCCO2)N(Cc2ccco2)C(=O)c2snc(C(N)=O)c2N)cc1OC (stereo not drawn) | 2 | -8 | 24 | i | 10 | · | · | · | ·
OC[C@@H]1CN(Cc2ccc3c(c2)OCO3)C[C@H](n2cnc3c(NCc4ccc(F)cc4)ncnc32)O1 | · | · | 23 | · | 8 | · | · | · | ·
CC(C)C(=O)NC(=S)Nc1ccccc1N1CCN(C(=O)c2ccc(Cl)cc2)CC1 | -2 | -1 | 81* | i | 17 | 38* | 58* | 14* | 15
Cc1ccc(S(=O)(=O)N(Cc2cccnc2)Cc2cc3ccccc3[nH]c2=O)cc1 | 4 | 0 | 39 | i | 19 | · | · | · | ·
Cc1ccccc1NC(=O)CCN1CCCC1 | 6 | -6 | -25 | i | 6 | · | · | · | ·
Cc1ccc(-c2cc(-c3ccccc3)nc(N/N=C/c3cccnc3)n2)cc1 | -10 | 16 | 36 | i | 7 | · | · | · | ·
COc1ccc(C(=O)CSc2nc(=O)n(Cc3cccnc3)c3c2CCC3)cc1 | · | · | -12 | · | 0 | · | · | · | ·
COc1ccc(S(=O)(=O)N(Cc2cccnc2)Cc2cc3ccccc3[nH]c2=O)cc1 | 15 | ? | 51* | i | 11 | 15 | 25 | 6 | 4

Source: PubChem
